Common to all, as to assay type: functional, cell-based
A short description of assay [1]: Cytotoxicity against human KBVIN cells after 72 hrs by SRB assay. In outline:
(§1)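 Cells seeded at 3–5 × 10^3 per well in RPMI-1640 with 10% FBS containing graded sample concentrations, exposed 72 h. Attached cells fixed with cold 50% trichloroacetic acid 30 min, stained with 0.04% SRB 30 min, bound dye dissolved in 10 mM Tris-base, absorbance read at 515 nm. Triplicate experiments; IC50 reported. KBvin is a vincristine-selected MDR KB subline.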

Assay [2] has as its system A549. The assay is described as follows: Cytotoxicity against human A549 cells after 72 hrs by SRB assay. In outline: as §1
Background: In SRB staining, fixed cells bind dye roughly in proportion to their protein.

The test system of assay [3] is DU-145. The assay is described as follows: Cytotoxicity against human DU145 cells after 72 hrs by SRB assay. In outline: as §1
Assay [4] deals with KB. The assay is described as follows: Cytotoxicity against human KB cells after 72 hrs by SRB assay. In outline: as §1

Consider `CCCC(OC(=O)C1=CC(C)(C)N([O])C1(C)C)C(=O)N[C@@H]1c2cc3c(cc2[C@@H](c2cc(OC)c(OC)c(OC)c2)[C@H]2C(=O)OC[C@@H]21)OCO3` (some centres undefined), for which the IC50 (in general, the midpoint of a concentration-inhibition curve) is 8.88 µM in assay [1] (kbvin), 8.86 µM in assay [2], 7.07 µM in assay [3] and 7.12 µM in assay [4].
Regarding `CCCC(C(=O)N[C@@H]1c2cc3c(cc2[C@@H](c2cc(OC)c(OC)c(OC)c2)[C@H]2C(=O)OC[C@@H]21)OCO3)N(C(=O)C1=CC(C)(C)N([O])C1(C)C)C1CCCCC1` (some centres undefined), the IC50 worked out at 8.83 µM in assay [1] (kbvin), 8.98 µM in assay [2], 11 µM in assay [3] and 9.35 µM in assay [4].
On the same counts, the results for `CCCC(C(=O)N[C@@H]1c2cc3c(cc2[C@@H](c2cc(OC)c(OC)c(OC)c2)[C@H]2C(=O)OC[C@@H]21)OCO3)N(CCC)C(=O)C1=CC(C)(C)N([O])C1(C)C` (some centres undefined) are more than 20 µM, more than 20 µM, more than 20 µM and more than 20 µM.
`COc1cc([C@@H]2c3cc4c(cc3[C@@H](O[C@@H]3O[C@@H]5CO[C@@H](C)O[C@H]5[C@H](O)[C@H]3O)[C@H]3COC(=O)[C@H]23)OCO4)cc(OC)c1O` [ETOPOSIDE] showed an IC50 in assay [1] (Homo sapiens, KBVIN, 72 h) of more than 20 µM.
For the compound `CCCN(C(=O)C1=CC(C)(C)N([O])C1(C)C)C(C(=O)N[C@@H]1c2cc3c(cc2[C@@H](c2cc(OC)c(OC)c(OC)c2)[C@H]2C(=O)OC[C@@H]21)OCO3)c1ccccc1` (some centres undefined), the IC50 in assay [1] (kbvin), in assay [2], in assay [3] and in assay [4] was more than 20 µM in each case.
As for `COc1cc([C@@H]2c3cc4c(cc3[C@@H](NC(=O)C3(OC(=O)C5=CC(C)(C)N([O])C5(C)C)CCCCC3)[C@H]3COC(=O)[C@H]23)OCO4)cc(OC)c1OC`, the IC50 is 13.7 µM in assay [1] (kbvin), 9.52 µM in assay [2], 8.74 µM in assay [3] and 9.24 µM in assay [4].
On the same counts, the results for `COc1cc([C@@H]2c3cc4c(cc3[C@@H](NC(=O)C(OC(=O)C3=CC(C)(C)N([O])C3(C)C)c3ccccc3)[C@H]3COC(=O)[C@H]23)OCO4)cc(OC)c1OC` (some centres undefined) are more than 20 µM, more than 20 µM, more than 20 µM and more than 20 µM.
With `COc1cc([C@@H]2c3cc4c(cc3[C@@H](NC(=O)C(c3ccccc3)N(C(=O)C3CC(C)(C)N([O])C(C)(C)C3)c3ccccc3)[C@H]3COC(=O)[C@H]23)OCO4)cc(OC)c1OC` (some centres undefined), the IC50 in assay [1] (kbvin) turned out to be 6.45 µM; in assay [2], 6.1 µM; in assay [3], 6.08 µM; in assay [4], 5.94 µM.
Take `COc1cc([C@@H]2c3cc4c(cc3[C@@H](NC(=O)C(Cc3ccccc3)OC(=O)C3=CC(C)(C)N([O])C3(C)C)[C@H]3COC(=O)[C@H]23)OCO4)cc(OC)c1OC` (some centres undefined): the IC50 in assay [1] (kbvin) came out at 7.71 µM; in assay [2], 7.68 µM; in assay [3] it was 6.82 µM; in assay [4] it was 6.53 µM.
On the same counts, the results for `CCCN(C(=O)C1=CC(C)(C)N([O])C1(C)C)C1(C(=O)N[C@@H]2c3cc4c(cc3[C@@H](c3cc(OC)c(OC)c(OC)c3)[C@H]3C(=O)OC[C@@H]32)OCO4)CCCCC1` are more than 20 µM, more than 20 µM, more than 20 µM and more than 20 µM.
In the case of `CCCC(C(=O)N[C@@H]1c2cc3c(cc2[C@@H](c2cc(OC)c(OC)c(OC)c2)[C@H]2C(=O)OC[C@@H]21)OCO3)N(CCC)C(=O)C1CC(C)(C)N([O])C(C)(C)C1` (some centres undefined), the IC50 in assay [1] (kbvin), in assay [2], in assay [3] and in assay [4] was more than 20 µM throughout.
On to `CCCC(OC(=O)C1CC(C)(C)N([O])C(C)(C)C1)C(=O)N[C@@H]1c2cc3c(cc2[C@@H](c2cc(OC)c(OC)c(OC)c2)[C@H]2C(=O)OC[C@@H]21)OCO3` (some centres undefined), for which the half-maximal inhibitory concentration (IC50) was 7.96 µM in assay [1] (kbvin), 8.82 µM in assay [2], 7.13 µM in assay [3] and 6.58 µM in assay [4].
On the same counts, the results for `COc1cc([C@@H]2c3cc4c(cc3[C@@H](NC(=O)C(C)(C)OC(=O)C3=CC(C)(C)N([O])C3(C)C)[C@H]3COC(=O)[C@H]23)OCO4)cc(OC)c1OC` are 2.55 µM, 2.38 µM, 2.39 µM and 2.32 µM.
Consider `CCCN(C(=O)C1=CC(C)(C)N([O])C(C)(C)C1)C(C)(C)C(=O)N[C@@H]1c2cc3c(cc2[C@@H](c2cc(OC)c(OC)c(OC)c2)[C@H]2C(=O)OC[C@@H]21)OCO3`, for which the IC50 in assay [1] (kbvin), in assay [2], in assay [3] and in assay [4] was more than 20 µM each time.
Consider `CCCC(C(=O)N[C@@H]1c2cc3c(cc2[C@@H](c2cc(OC)c(OC)c(OC)c2)[C@H]2C(=O)OC[C@@H]21)OCO3)N(CCC)C(=O)C1=CC(C)(C)N([O])C(C)(C)C1` (some centres undefined), for which the IC50 in assay [1] (kbvin), in assay [2], in assay [3] and in assay [4] was more than 20 µM each time.
For `CCCN(C(=O)C1=CC(C)(C)N([O])C1(C)C)C(C)(C)C(=O)N[C@@H]1c2cc3c(cc2[C@@H](c2cc(OC)c(OC)c(OC)c2)[C@H]2C(=O)OC[C@@H]21)OCO3`, the half-maximal inhibitory concentration (IC50) in assay [1] (kbvin), in assay [2], in assay [3] and in assay [4] was more than 20 µM throughout.
Take `CCCC(OC(=O)C1=CC(C)(C)N([O])C(C)(C)C1)C(=O)N[C@@H]1c2cc3c(cc2[C@@H](c2cc(OC)c(OC)c(OC)c2)[C@H]2C(=O)OC[C@@H]21)OCO3` (some centres undefined): the IC50 in assay [1] (kbvin) worked out at 8.35 µM; in assay [2], 9.05 µM; in assay [3], 7.27 µM; in assay [4], 6.88 µM.
For the compound `CCCC(C(=O)N[C@@H]1c2cc3c(cc2[C@@H](c2cc(OC)c(OC)c(OC)c2)[C@H]2C(=O)OC[C@@H]21)OCO3)N(C(=O)C1=CC(C)(C)N([O])C1(C)C)C(C)(C)C` (some centres undefined), the IC50 in assay [1] (kbvin), in assay [2], in assay [3] and in assay [4] was more than 20 µM each time.
Take `COc1cc([C@@H]2c3cc4c(cc3[C@@H](NC(=O)C(OC(=O)C3=CC(C)(C)N([O])C3(C)C)c3ccc5c(c3)OCO5)[C@H]3COC(=O)[C@H]23)OCO4)cc(OC)c1OC` (some centres undefined): the IC50 is 2.03 µM in assay [1] (kbvin), 1.46 µM in assay [2], 1.37 µM in assay [3] and 1.12 µM in assay [4].
On the same counts, the results for `CCCC(C(=O)N[C@@H]1c2cc3c(cc2[C@@H](c2cc(OC)c(OC)c(OC)c2)[C@H]2C(=O)OC[C@@H]21)OCO3)N(C(=O)C1=CC(C)(C)N([O])C1(C)C)c1ccccc1` (some centres undefined) are 7.47 µM, 8.4 µM, 9.78 µM and 8.49 µM.
In the same order, the values of `COc1ccc(C(OC(=O)C2=CC(C)(C)N([O])C2(C)C)C(=O)N[C@@H]2c3cc4c(cc3[C@@H](c3cc(OC)c(OC)c(OC)c3)[C@H]3C(=O)OC[C@@H]32)OCO4)cc1` (some centres undefined) are 0.73 µM, 0.75 µM, 0.63 µM and 0.6 µM.
On the same counts, the results for `CCCN(C(=O)C1=CC(C)(C)N([O])C1(C)C)C(C(=O)N[C@@H]1c2cc3c(cc2[C@@H](c2cc(OC)c(OC)c(OC)c2)[C@H]2C(=O)OC[C@@H]21)OCO3)c1ccc(OC)cc1` (some centres undefined) are more than 20 µM, more than 20 µM, more than 20 µM and more than 20 µM.
Consider `COc1cc([C@@H]2c3cc4c(cc3[C@@H](NC(=O)C(OC(=O)C3=CC(C)(C)N([O])C3(C)C)c3ccco3)[C@H]3COC(=O)[C@H]23)OCO4)cc(OC)c1OC` (some centres undefined), for which the IC50 in assay [1] (kbvin) is 7.35 µM; in assay [2], 7.38 µM; in assay [3], 6.55 µM; in assay [4], 7.12 µM.

(Values after ChEMBL document CHEMBL3120116, “Toward synthesis of third-generation spin-labeled podophyllotoxin derivatives using isocyanide multicomponent reactions” (Eur J Med Chem, 2014).)
